{"source": "paper PMC3466390", "about": "(Biomaterials, 2012)", "key": {"E. coli (ATCC 25922)": {"tested_on": "E. coli (ATCC 25922)", "assay": "Antibacterial assay on hydrogel surfaces", "assay_type": "cell-based, Escherichia coli", "settings": "0.5, 1, 1.5 and 2 wt% hydrogels, 10^5 CFU/dm^2, 24 h, 37°C, n=3", "summary_of_the_method": "(§1)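 Gels (0.5–2 wt%) formed in wells by mixing peptide stocks in sterile water 1:1 with BTP buffer (100 mM, 300 mM NaCl, pH 7.4). They were held 3 h at 37°C, then equilibrated overnight under BTP (50 mM, 150 mM NaCl, pH 7.4), and the buffer was removed. Bacteria were grown overnight on blood agar, applied at 10^4 CFU/mL in TSB, and incubated 24 h at 37°C, with bare plastic as control. After a TSB wash, OD625 of the overlying solution was corrected for dilution and scattering. % non-viable = [1 − OD surface/OD control]×100; triplicate.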"}, "S. aureus (ATCC 25923)": {"tested_on": "S. aureus (ATCC 25923)", "assay": "Antibacterial assay on hydrogel surfaces", "assay_type": "cell-based, Staphylococcus aureus", "settings": "0.5, 1, 1.5 and 2 wt% hydrogels, 10^5 CFU/dm^2, 24 h, 37°C, n=3", "summary_of_the_method": "as §1"}, "[1]": {"tested_on": "P. aeruginosa (ATCC 27853)", "assay": "Antibacterial assay on hydrogel surfaces", "assay_type": "cell-based, Pseudomonas aeruginosa", "settings": "10^5 CFU/dm^2, 24 h, 37°C, n=3", "summary_of_the_method": "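Peptide stocks in sterile water were mixed 1:1 with BTP (100 mM, 300 mM NaCl, pH 7.4) to gel, held 3 h at 37°C, then equilibrated overnight under BTP (50 mM, 150 mM NaCl, pH 7.4), which was then removed. Blood-agar-grown bacteria (18-20 h) at 10⁴ CFU/mL in TSB were applied to the gel surface for 24 h at 37°C. OD625 was compared with bare polystyrene: % non-viable = [1 − OD surface/OD control]×100.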"}, "[2]": {"tested_on": "human red blood cells (hRBCs)", "assay_type": "cell-based"}, "P. aeruginosa": {"tested_on": "P. aeruginosa", "assay_type": "cell-based"}, "E. coli [3]": {"tested_on": "E. coli", "assay": "Atomic force microscopy imaging of bacteria on gel", "assay_type": "cell-based, Escherichia coli", "settings": "2 wt% hydrogel, 2 h incubation, 37°C"}, "E. coli [4]": {"tested_on": "E. coli", "assay": "Antibacterial assay in the presence of Ca2+", "assay_type": "cell-based, Escherichia coli", "settings": "1 wt% hydrogel, 0, 0.1, 1, 10 and 20 mM Ca2+, 37°C, CFU count, n=3"}, "S. aureus": {"tested_on": "S. aureus", "assay": "Antibacterial assay in the presence of Ca2+", "assay_type": "cell-based, Staphylococcus aureus", "settings": "1 wt% hydrogel, 0, 0.1, 1, 10 and 20 mM Ca2+, 37°C, CFU count, n=3"}, "[5]": {"assay": "Oscillatory rheology of hydrogels", "assay_type": "physicochemical", "settings": "1 wt% gel, 0.2% strain", "summary_of_the_method": "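A 2 wt% peptide solution in chilled water was mixed with an equal volume of BTP (100 mM, 300 mM NaCl, pH 7.4). It was loaded on a 25 mm parallel plate at 5°C with a 0.5 mm gap, then ramped to 37°C over 100 s. G′ and G″ were followed by a 1 h time sweep at 6 rad/s and 0.2% strain. For recovery, 1000% strain was applied for 30 s at 6 rad/s, followed by a second 1 h sweep.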"}, "[6]": {"assay": "CD spectroscopy of folding and self-assembly", "assay_type": "physicochemical", "summary_of_the_method": "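Peptides were measured at 1 wt% in chilled water, or as chilled 2 wt% aqueous stock mixed 1:1 with BTP stock (100 mM, 300 mM NaCl, pH 7.4) and left to gel in the cell. Scans ran 200–260 nm at 37°C in a 0.1 mm quartz cell. Mean residue ellipticity was [θ] = (θobs/10lc)/r.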"}}, "note": "Entries after “also recorded” stand apart in the source; their conditions may differ.", "data": [{"substance": "VKVRVRVRV^DPPTRVRVRVKV [PEP6R]", "values": [{"measurement": "antibacterial activity of hydrogel surface against E. coli, in words", "setting": "E. coli (ATCC 25922)", "result": "inhibit E. coli and S. aureus proliferation at all weight percentages; also recorded: quantitatively kills E. coli at all weight percents tested"}, {"measurement": "antibacterial activity of hydrogel surface against S. aureus, in words", "setting": "S. aureus (ATCC 25923)", "result": "inhibit E. coli and S. aureus proliferation at all weight percentages"}, {"measurement": "antibacterial activity of hydrogel surface against P. aeruginosa, in words", "setting": "[1]; 0.5 wt% hydrogel", "result": "only marginally active"}, {"measurement": "antibacterial activity of hydrogel surface against P. aeruginosa, in words", "setting": "[1]; 1.5 wt% hydrogel", "result": "extremely potent"}, {"measurement": "antibacterial activity of hydrogel surface against P. aeruginosa, in words", "setting": "[1]; 2 wt% hydrogel", "result": "extremely potent"}, {"measurement": "hemolytic activity", "setting": "[2]", "result": "low hemolytic activity"}, {"measurement": "live-dead result at the gel surface (cytostatic or cytotoxic)", "setting": "P. aeruginosa", "result": "cytotoxic"}, {"measurement": "live-dead result at the gel surface, short incubation, compared with 24 h", "setting": "P. aeruginosa; 2 wt% hydrogel, 2 h incubation", "result": "identical"}, {"measurement": "morphology of E. coli on gel surface by AFM", "setting": "E. coli [3]", "result": "membrane surface has collapsed and appears highly punctated"}, {"measurement": "antibacterial activity (percent non-viable bacteria) in the presence of Ca2+", "setting": "E. coli [4]", "result": "progressively attenuated with increasing concentrations of Ca^2+"}, {"measurement": "antibacterial activity (percent non-viable bacteria) in the presence of Ca2+", "setting": "S. aureus", "result": "progressively attenuated with increasing concentrations of Ca^2+"}, {"measurement": "storage modulus (G')", "setting": "[5]; 50 mM BTP, 150 mM NaCl, pH 7.4, 37°C, after 1 h, 6 rad/s", "result": "increase in mechanical rigidty"}, {"measurement": "recovery of initial mechanical rigidity after shear-thinning", "setting": "[5]; 37°C, 1000% strain for 30 s, then 1 h at 6 rad/s", "result": "about 90%"}]}, {"substance": "VRVRVRVRV^DPPTRVRVRVRV-NH2 [PEP8R]", "values": [{"measurement": "antibacterial activity of hydrogel surface against E. coli, in words", "setting": "E. coli (ATCC 25922)", "result": "capable of inhibiting both E. coli and S. aureus proliferation, irrespective of the peptide weight percentage used"}, {"measurement": "antibacterial activity of hydrogel surface against S. aureus, in words", "setting": "S. aureus (ATCC 25923)", "result": "capable of inhibiting both E. coli and S. aureus proliferation, irrespective of the peptide weight percentage used"}, {"measurement": "hemolytic activity", "setting": "[2]", "result": "about 25%"}, {"measurement": "hemolytic activity as a function of wt%", "setting": "[2]", "result": "decreases in a concentration dependent manner"}, {"measurement": "folding/assembly state by CD", "setting": "[6]; 1 wt% peptide in BTP buffer with NaCl, pH 7.4, 37°C", "result": "folded and assembled into β-sheet structures"}, {"measurement": "folding/assembly state by CD", "setting": "[6]; 1 wt% peptide in water, 37°C", "result": "unfolded peptide"}]}]}
